Source: PubChem BioAssay
Shown are actives, neighbours in structure and some others; about 4.8% of the full set was active somewhere.
Beta apoptosis: beta cell apoptosis inhibition; actives 0.8% (n = 300,000); INS-1E cytokine-induced death, ATP luminescence, 48 h; percent of positive-control rescue, neutral wells zero; protection from apoptosis, % (no concentration beside the values);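 active = Every replicate reaches about 75%, or at least half do and their mean reaches it too, limit read from the data; inconclusive = At least half of replicates reach the limit but their mean does not; inactive = Under half of replicates reach the limit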;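 note: 0% = cytokine-treated negative control wells and 100% = positive control rescue; higher means more ATP so stronger rescue from cytokine killing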
UPR CHOP act: apoptotic UPR (CHOP) activation | CHO-CHOP luciferase reporter, luminescence; percent of tunicamycin response over DMSO baseline | actives 0.34% (n = 330,000) | activation, % at 10 µM;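 active = at 10 µM dose, activation of 40% or more, normalized to positive control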;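 note: 100% = tunicamycin at 10 µg/mL and 0% = DMSO alone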
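Material: CHO-CHOP cells, stable luciferase reporter of PERK-eIF2a-CHOP signalling; quantity: 500 reporter cells seeded per well; buffer or medium: F12 medium containing 10% fetal bovine serum; compound: one dose, 10 µM in 0.5% DMSO; incubation: 6 h compound treatment, 37 °C; measured by: Steady-Glo luciferase luminescence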
XBP1 UPR activ: adaptive UPR (XBP1) activation. CHO-XBP1 luciferase reporter, IRE1-XBP1 UPR activation, luminescence; percent of tunicamycin response, DMSO as zero. activation, % at 20 µM. actives 0.33% (n = 330,000);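 active = versus positive control, 20 µM dose yields 30% or more activation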;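 note: 100% = tunicamycin at 10 µg/mL and 0% = DMSO only wells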
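Assay system: IRE1-XBP1 luciferase reporter CHO line. Input: 1000 cells/well. Buffer or medium: F12 with 10% serum. Doses: 20 µM, 1% DMSO. Times: overnight seeding at 37 °C, 6 h compound treatment at 37 °C. Technique: Steady-Glo luciferase glow luminescence, 10 min after reagent addition.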
Mdm2-MdmX inh: inhibitors of human Mdm2/MdmX interaction. O15151+Q00987. SaOS-2 split-luciferase Mdm2/MdmX complementation, luminescence. inhibition, % at 8 µM. actives 3% (n = 330,000). AID 485346;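 active = inhibition of at least 50% at 8 µM in the primary screen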
SKKanGAS inh: SKKanGAS growth inhibition | S. pyogenes SKKanGAS, kanamycin growth, BacTiter-Glo, 6 h | inhibition, % at 7.5 µM | actives 1.3% (n = 300,000) | AID 1662;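 active = mean replicate score, as percent of positive control median, at least 50; inconclusive = mean below 50 but one replicate at or above 50; inactive = mean and every replicate below 50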;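 note: strain carries kanamycin resistance gene driven by streptokinase promoter and grows in 40 µg/ml kanamycin; loss of luminescence reflects streptokinase promoter inhibition or plain growth inhibition; 0% = median of DMSO wells and 100% = positive control at its reference dose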
CSC inhib: blocks cancer stem cells; actives 1.1% (n = 300,000); inhibition, % at 7.5 µM; cancer stem cell-like cells viability, luminescence; in the data active = inhibition above about 75%; inconclusive = no clear call, values can overlap the other calls; tested in HMLE shEcad cells
Mdm2 MdmX conf: human Mdm2/MdmX binding inhibition, confirmed | shares compounds with Mdm2-MdmX inh | luminescent assay | inhibition, % at 8 µM | actives 55% (n = 10,000) | AID 489028; in the data active = inhibition above about 40%
Full FLuc ctr: counter-screen for Mdm2/MdmX inhibitors: full-length luciferase; inhibition, % at 8 µM; SaOS-2 full-length luciferase counterscreen, luminescence; shares compounds with Mdm2-MdmX inh; actives 77% (n = 6,200);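 active = mean inhibition at 8 µM reaching about 37%, which flags the compound as non-specific, limit read from the data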;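 note: p53-null SaOS-2 cells with luciferase driven by a doxycycline-inducible promoter; compound on cells about two nights before reading with doxycycline added after day one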
* = called active by the depositor; ? = inconclusive; nt = not tested or not shown.

SMILES	Beta apoptosis	UPR CHOP act	XBP1 UPR activ	Mdm2-MdmX inh	SKKanGAS inh	CSC inhib	Mdm2 MdmX conf	others
COc1ccccc1N=NC1=C(O)CC(C)(C)CC1=O	-4	-1	1	9	-1	9	nt
COc1ccc(CNC(=O)C2CCN(S(=O)(=O)c3ccccc3)CC2)cc1	nt	-1	-1	11	2	-5	nt
COc1cc(C2C(C#N)=C(N)Oc3cc(O)ccc32)cc2c1OCO2 (stereo unspecified)	-2	0	0	57*	-3	-2	56*	Full FLuc ctr=59*
O=C(c1ccc(F)cc1F)N1CCN(S(=O)(=O)c2ccc3c(c2)OCCO3)CC1	-6	-2	-1	20	nt	-18	nt
CN(Cc1ccccc1NS(=O)(=O)c1ccc2ccccc2c1)C1CCCCC1	-1	-1	-2	3	1	3	nt
Cc1cc(C)nc(/N=C(\N)Nc2ccc(OCCC(C)C)cc2)n1	52	3	5	66*	3	48	49*	Full FLuc ctr=53*
CCC(=O)N1c2ccccc2NC2=C(C(=O)CCC2)C1c1ccc(N(C)C)cc1 (stereo unspecified)	nt	3	-1	25	1	-9	nt
N#Cc1ccccc1NC(=O)COC(=O)c1ccc2c(c1)OCO2	-1	0	0	-38	nt	-12	nt
Cc1cc(Nc2cc(Cl)nc(Sc3ccc(NC(=O)C4CC4)cc3)n2)n[nH]1	-7	-3	-2	69*	31	24	51*	Full FLuc ctr=52*
CCOC(=O)c1sc(NC(=O)c2cc(-c3ccc(C)cc3)nc3ccccc23)c(C#N)c1C	11	-3	0	76*	?	49	92*	Full FLuc ctr=50*
O=C(NC1C2CC3CC(C2)CC1C3)C1CC1 (stereo unspecified)	nt	-1	0	-3	2	1	nt
Cc1ccc(-c2csc(NC(=O)C[n+]3cc(-c4ccc(C)cc4)n4c3CCC4)n2)cc1	11	20	-4	56*	7	9	12
COc1cc(Nc2c3c(nc4ccccc24)CCC3)cc(OC)c1OC	9	1	3	88*	5	58	74*	Full FLuc ctr=63*
CNC(=O)c1c(NC(=O)c2cc(-c3cc(C)c(C)cc3O)n[nH]2)sc2c1CCCC2	9	17	50*	50*	-3	15	-3
Cc1ccc(S(=O)(=O)c2c(C)nn(C(C)(C)C)c2OC(=O)C2CCCC2)cc1	-12	0	-1	70*	2	33	24
CCNC(=S)N/N=C/c1ccc(OCCOc2ccccc2C)cc1	-6	-2	3	37	0	-7	nt
Cc1cccc(NC(=O)CSCC(=O)Nc2ccc(S(=O)(=O)N3CCCC3)cc2)c1	4	0	1	-11	-3	-6	nt
NS(=O)(=O)c1ccc(Sc2nc3ccccc3s2)c([N+](=O)[O-])c1	5	-1	-5	79*	7	42	82*	Full FLuc ctr=56*
CCOc1ccc(OCCC(=O)OCC(=O)N2CCN(c3ccc(OC)cc3)CC2)cc1	-4	-1	-1	6	-9	-4	nt
O=[N+]([O-])c1c(Nc2ccccn2)cc(Cl)c2nonc12	115*	-11	-11	100*	16	96*	100*	Full FLuc ctr=1
O=C(CCN1C(=O)S/C(=C\C=C\c2ccccc2)C1=O)Nc1ccc(O)cc1	-5	7	8	-63	5	-9	nt
O=S(=O)(NCc1ccccc1)c1ccc(-n2cccn2)cc1	-2	-1	-3	12	-16	7	nt
Cc1c(NC(=O)Nc2ccc(C(C)(C)C)cc2)c(=O)n(-c2ccccc2)n1C	0	-1	-1	-6	-1	-18	nt
COC(=O)C1=C(C)N(Cc2ccccc2)C(=NCC(C)C)N[C@H]1c1cccc(C(F)(F)F)c1	29	3	15	99*	nt	31	51*	Full FLuc ctr=26
Cc1[nH]n(-c2ccccc2)c(=O)c1C(=O)c1ccccc1	-5	0	1	1	-5	-1	nt
SMILES	Beta apoptosis	UPR CHOP act	XBP1 UPR activ	Mdm2-MdmX inh	SKKanGAS inh	CSC inhib	Mdm2 MdmX conf	others
O=C(CCN1C(=O)/C(=C/c2ccccc2F)SC1=S)NCCc1ccc(O)cc1	nt	-2	-4	71*	-3	8	53*	Full FLuc ctr=33
CSCC[C@H](NC(=O)[C@H](Cc1ccccc1)n1c(=O)[nH]c2ccccc2c1=O)C(=O)N1CCC(C(=O)O)CC1	-1	-2	1	15	-1	-11	nt
COC(=O)C1=C(C(=O)OC)[C@@H]2N(Cc3ccccc3)c3ccccc3[C@@]23C[C@@H](C(=O)OC)N(C(=O)CC(C)C)C3=N1	12	3	-4	4	7	22	nt
COc1ccc(/C=C/C(=O)c2cc(F)ccc2OC(=O)c2ccccc2)cc1OC	3	3	22	68*	1	47	58*	Full FLuc ctr=98*
CCOC(=O)c1c(-c2ccco2)csc1NC(=O)COC(=O)c1cnc(C)cn1	-4	0	0	-14	42	nt	nt
CCOC(=O)C1(Cc2cccc(Cl)c2)CCCN(C(=O)c2cc(C(C)C)nn2C)C1 (stereo unspecified)	nt	2	-4	12	2	-6	nt
COc1ccc2cc(C(=O)C3CCCN(C(=O)c4cncs4)C3)ccc2c1 (stereo unspecified)	nt	1	-1	2	11	-7	nt
COc1cnc(-c2ccccc2)nc1Oc1ccccc1C	-3	-3	-3	10	7	3	nt
N#Cc1cc(-c2ccccc2)oc1/N=C/c1ccccc1O	0	2	-1	53*	-5	nt	57*	Full FLuc ctr=105*
O=c1[nH]c(O)c(N=Nc2ccc(Cl)c(S(=O)(=O)Nc3ccccc3Cl)c2)c(=O)[nH]1	-1	-1	-3	14	nt	-7	nt
O=C1C(SCCO)=C(SCCO)C(=O)c2ccccc21	99*	-12	-7	82*	nt	102*	75*	Full FLuc ctr=21
CC(=O)Nc1ccc(C2=NNC(=Nc3ccc(S(=O)(=O)N4CCOCC4)cc3)SC2)cc1	1	1	-2	10	-2	0	nt
O=C1CC(c2ccccc2Oc2cccc(Cl)c2)C(n2cncn2)C(=O)C1C1NCCc2ccccc21 (stereo unspecified)	-6	0	-2	20	28	5	nt
CC(C)C[C@@H](CO)N(Cc1ccccc1)S(=O)(=O)N(Cc1ccccc1)[C@@H](CO)CC(C)C	12	4	6	83*	nt	126*	-20
N=C1SCC(=O)N1c1ncc(Cc2ccccc2Cl)s1	nt	nt	nt	nt	-8	nt	nt
COc1cccc(Cn2c(-c3nonc3N)nc3ccccc32)c1	30	4	2	54*	-2	54	56*	Full FLuc ctr=70*
CC(CCc1ccccc1)NS(=O)(=O)c1ccc(Cl)c(C(=O)O)c1 (stereo unspecified)	-9	0	-1	-4	-4	-11	nt
